Reference: ChEMBL document CHEMBL1129609, “Synthesis and antiviral activity evaluation of some new aminoadamantane derivatives. 2” (1996)
In brackets after ≈: the same amount, converted by molar mass.

Columns and labels:
[1] = tested on: MDCK; assay: Antiviral activity tested against influenza A,H1N1 virus infected MDCK cell lines.; format: functional; conditions: Canis lupus familiaris
[2] = tested on: Coxsackievirus B4; assay: Antiviral activity against Coxsackie B4 virus infected HeLa cell lines.; format: functional; conditions: Enterovirus B
Method in brief: (§1)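 Vero (African green monkey kidney), HeLa (human epithelial) or HEL (human embryonic lung) cell monolayers infected with the virus. Readout is the minimum inhibitory concentration that reduces virus-induced cytopathicity by 50%. Values are averages of at least two separate experiments.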

[3] = tested on: Mammalian orthoreovirus 1; assay: Antiviral activity against Reo 1 virus infected vero cell lines.; format: functional; method in brief: as §1
[4] = tested on: HEL; assay: Inhibition of HEL cell proliferation.; format: functional; conditions: Homo sapiens
Method in brief: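 Human embryonic lung fibroblasts were used for the proliferation assay. The value is the concentration that reduces cell proliferation by 50%, averaged from at least two separate experiments.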

[5] = tested on: Influenza B virus; assay: Antiviral activity against influenza B virus infected MDCK cell lines.; format: functional
[6] = tested on: Human alphaherpesvirus 2; assay: Antiviral activity against HSV-2 virus infected HEF cell lines.; format: functional
Method in brief: (§2)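 Human embryonic fibroblasts, from embryonic lung or embryonic skin-muscle, infected with the virus. Endpoint is the minimum inhibitory concentration that reduces virus-induced cytopathicity by 50%. Values are averages of at least two separate experiments.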

[7] = tested on: Human alphaherpesvirus 3; assay: Antiviral activity against TK+VZV virus infected HEL cell lines.; format: functional; method in brief: as §1
[8] = tested on: Vero; assay: Effects on cell morphology of Vero cell lines.; format: functional; conditions: Chlorocebus sabaeus
Method in brief: (§3)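 HeLa (human epithelial) or Vero (African green monkey kidney) cells were examined under the microscope for changes in normal morphology. The value is the minimum concentration causing a detectable alteration, averaged from at least two separate experiments.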

[9] = tested on: Vesicular stomatitis virus; assay: Antiviral activity against vesicular stomatitis virus infected HEF cell lines.; format: functional; method in brief: as §2
[10] = tested on: Human alphaherpesvirus 1; assay: Antiviral activity against TK-HSV-1 virus infected HEF cell lines.; format: functional; method in brief: as §2
[11] = tested on: Human alphaherpesvirus 1; assay: Antiviral activity against HSV-1 virus infected HEF cell lines.; format: functional; method in brief: as §2
[12] = tested on: Human respirovirus 3; assay: Antiviral activity against parainfluenza 3 virus infected Vero cell lines.; format: functional; method in brief: as §1
[13] = tested on: Vaccinia virus; assay: Antiviral activity against vaccinia virus infected HEF cell lines.; format: functional; conditions: Orthopoxvirus vaccinia; method in brief: as §2
[14] = tested on: Semliki Forest virus; assay: Antiviral activity against Semliki forest virus infected Vero cell lines.; format: functional; method in brief: as §1
[15] = tested on: Human alphaherpesvirus 3; assay: Antiviral activity against TK-VZV virus infected HEL cell lines.; format: functional; method in brief: as §1
[16] = tested on: Human immunodeficiency virus 2; assay: Antiviral activity against HIV-2 virus infected CEM cell lines.; format: functional, CCRF-CEM
[17] = tested on: MDCK; assay: Antiviral activity of compound was tested against morphology virus infec+ted MDCK cell lines.; format: functional; conditions: Canis lupus familiaris
[18] = tested on: Coxsackievirus B4; assay: Antiviral activity against Coxsackie B4 virus infected vero cell lines.; format: functional; conditions: Enterovirus B; method in brief: as §1
[19] = tested on: Human immunodeficiency virus 1; assay: Antiviral activity against HIV-1 virus infected CEM cell lines.; format: functional, CCRF-CEM
[20] = tested on: HEF; assay: Effects on cell morphology of HEF cell lines.; format: functional; conditions: Homo sapiens
Method in brief: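 Human embryonic skin-muscle fibroblasts were examined under the microscope for changes in normal cell morphology. The value is the minimum concentration causing a microscopically detectable alteration, averaged from at least two separate experiments.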

[21] = Antiviral activity against influenza A,H3N2 virus infected MDCK cell lines.; format: functional
[22] = tested on: Enterovirus C; assay: Antiviral activity against polio 1 virus infected HeLa cell lines.; format: functional; method in brief: as §1
[23] = tested on: HeLa; assay: Effects on cell morphology of HeLa cell lines.; format: functional; conditions: Homo sapiens; method in brief: as §3
[24] = tested on: Human betaherpesvirus 5; assay: Antiviral activity against HCMV virus infected HEL cell lines.; format: functional; method in brief: as §1
[25] = tested on: CCRF-CEM; assay: Cytotoxicity against CEM cell lines.; format: functional; conditions: Homo sapiens
[26] = tested on: Sindbis virus; assay: Antiviral activity against sindbis virus infected Vero cell lines.; format: functional; method in brief: as §1
[27] = Antiviral activity against influenza A,H2N2 virus infected MDCK cell lines.; format: functional
[28] = tested on: Vesicular stomatitis virus; assay: Antiviral activity against vesicular stomatitis virus infected HeLa cell lines.; format: functional; method in brief: as §1

| SMILES | MIC50 [1] | MIC50 [2] | MIC50 [3] | MIC50 [4] | MIC50 [5] | MIC50 [6] | MIC50 [7] | MIC50 [8] | MIC50 [9] | MIC50 [10] | MIC50 [11] | MIC50 [12] | MIC50 [13] | MIC50 [14] | MIC50 [15] | MIC50 [16] | MIC50 [17] | MIC50 [18] | MIC50 [19] | MIC50 [20] | other results |
| --- | --- | --- | --- | --- | --- | --- | --- | --- | --- | --- | --- | --- | --- | --- | --- | --- | --- | --- | --- | --- | --- |
| CC1(C)CCCN1CC12CC3CC(CC(C3)C1)C2 | > 150 µg/mL | > 200 µg/mL | > 200 µg/mL | > 50 µg/mL | > 100 µg/mL | > 40 µg/mL | > 50 µg/mL | > 400 µg/mL | > 40 µg/mL | > 40 µg/mL | > 40 µg/mL | > 200 µg/mL | > 40 µg/mL | > 200 µg/mL | > 50 µg/mL | > 40 µg/mL | > 250 µg/mL | > 200 µg/mL | > 40 µg/mL | 100 µg/mL (≈ 404 µM) | MIC50 [21]: > 87 µg/mL; MIC50 [22]: > 200 µg/mL; MIC50 [23]: > 400 µg/mL; MIC50 [24]: > 50 µg/mL; MIC50 [25]: 99 µg/mL (≈ 400 µM); MIC50 [26]: > 200 µg/mL; MIC50 [27]: 35 µg/mL (≈ 141 µM); MIC50 [28]: 100 µg/mL (≈ 404 µM) |
| CC(C)(C)C1CCCN1CC12CC3CC(CC(C3)C1)C2 (stereo not given) | > 104 µg/mL | > 100 µg/mL | > 200 µg/mL | > 50 µg/mL | > 100 µg/mL | > 100 µg/mL | 35 µg/mL (≈ 127 µM) | 400 µg/mL (≈ 1450 µM) | > 100 µg/mL | > 100 µg/mL | > 100 µg/mL | > 200 µg/mL | > 100 µg/mL | > 200 µg/mL | 20 µg/mL (≈ 72.6 µM) | > 40 µg/mL | > 250 µg/mL | > 200 µg/mL | > 40 µg/mL | 200 µg/mL (≈ 726 µM) | MIC50 [21]: > 100 µg/mL; MIC50 [22]: > 100 µg/mL; MIC50 [23]: 200 µg/mL (≈ 726 µM); MIC50 [24]: > 50 µg/mL; MIC50 [25]: 72 µg/mL (≈ 261 µM); MIC50 [26]: > 200 µg/mL; MIC50 [27]: > 100 µg/mL; MIC50 [28]: > 100 µg/mL |
| CN1CCCC1C12CC3CC(CC(C3)C1)C2 (stereo not given) | > 34 µg/mL | > 400 µg/mL | > 400 µg/mL | > 50 µg/mL | 60 µg/mL (≈ 274 µM) | > 100 µg/mL | > 50 µg/mL | > 400 µg/mL | > 100 µg/mL | > 100 µg/mL | > 100 µg/mL | > 400 µg/mL | > 100 µg/mL | > 400 µg/mL | > 50 µg/mL | > 40 µg/mL | 250 µg/mL (≈ 1140 µM) | > 400 µg/mL | > 40 µg/mL | 200 µg/mL (≈ 912 µM) | MIC50 [21]: 60 µg/mL (≈ 274 µM); MIC50 [22]: > 400 µg/mL; MIC50 [23]: > 400 µg/mL; MIC50 [24]: > 50 µg/mL; MIC50 [25]: 120 µg/mL (≈ 547 µM); MIC50 [26]: > 400 µg/mL; MIC50 [27]: 16.5 µg/mL (≈ 75.2 µM); MIC50 [28]: > 400 µg/mL |
| C1CCC2(NC1)C1CC3CC(C1)CC2C3 (stereo not given) | > 35 µg/mL | > 400 µg/mL | > 400 µg/mL | > 50 µg/mL | 60 µg/mL (≈ 292 µM) | > 200 µg/mL | > 50 µg/mL | > 400 µg/mL | > 200 µg/mL | > 200 µg/mL | 100 µg/mL (≈ 487 µM) | > 400 µg/mL | > 200 µg/mL | > 400 µg/mL | > 50 µg/mL | > 40 µg/mL | > 250 µg/mL | > 400 µg/mL | > 40 µg/mL | 400 µg/mL (≈ 1950 µM) | MIC50 [21]: 43 µg/mL (≈ 209 µM); MIC50 [22]: > 400 µg/mL; MIC50 [23]: > 400 µg/mL; MIC50 [24]: > 50 µg/mL; MIC50 [25]: 93 µg/mL (≈ 453 µM); MIC50 [26]: > 400 µg/mL; MIC50 [27]: 0.24 µg/mL (≈ 1.17 µM); MIC50 [28]: > 400 µg/mL |
| C1COCC2(N1)C1CC3CC(C1)CC2C3 (stereo not given) | 29 µg/mL (≈ 140 µM) | > 400 µg/mL | > 400 µg/mL | > 50 µg/mL | 20 µg/mL (≈ 96.5 µM) | > 200 µg/mL | > 50 µg/mL | > 400 µg/mL | > 200 µg/mL | > 200 µg/mL | > 200 µg/mL | > 400 µg/mL | > 200 µg/mL | > 400 µg/mL | > 50 µg/mL | > 200 µg/mL | > 250 µg/mL | > 400 µg/mL | 158 µg/mL (≈ 762 µM) | > 200 µg/mL | MIC50 [21]: 13 µg/mL (≈ 62.7 µM); MIC50 [22]: > 400 µg/mL; MIC50 [23]: > 400 µg/mL; MIC50 [24]: > 50 µg/mL; MIC50 [25]: > 200 µg/mL; MIC50 [26]: > 400 µg/mL; MIC50 [27]: 1.7 µg/mL (≈ 8.2 µM); MIC50 [28]: > 400 µg/mL |
